Reference: ChEMBL document CHEMBL3351348, “Synthesis and biological evaluation of new simple indolic non peptidic HIV Protease inhibitors: the effect of different substitution patterns” (Bioorg Med Chem, 2014)

assay: Inhibition of HIV Protease using Abz-Thr-Ile-Nle-Phe(NO2)-Gln-Arg as fluorogenic substrate by fluorimetry; parameters: species or system Human immunodeficiency virus; settings: not given; call rule not given here
Procedure, shortened: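 Commercial HIV-PR at 10 nm final, in pH 5.5 MES buffer (100 mM MES/NaOH, 400 mM NaCl, 1 mM EDTA, 1 mM DTT), 25 °C thermostated cuvette. Substrate at 30 μM final. Excitation 325 nm, emission 420 nm. Enzyme added after 1.5 min and inhibitor (DMSO stock) after a further 1 min, then read 10 min. IC50 from initial rates over several inhibitor concentrations, at least three independent experiments.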

| IC50 | Structure (SMILES) |
| --- | --- |
| Not Active | CC(C)CN(C[C@@H](O)CNc1ccc2[nH]ccc2c1)S(=O)(=O)c1ccc([N+](=O)[O-])cc1 |

same assay, conditions: read-out: IC50

| IC50 | Structure (SMILES) |
| --- | --- |
| 1 µM | COc1ccc(S(=O)(=O)N(CC(C)C)C[C@@H](O)COc2ccc3[nH]ccc3c2)cc1OC |
| 346 µM | COc1ccc(S(=O)(=O)N(CC(C)C)C[C@@H](O)COc2ccc3cc[nH]c3c2)cc1OC |
| 24 µM | CC(C)(C)NC(=O)[C@@H]1C[C@@H]2CCCC[C@@H]2CN1C[C@@H](O)COc1cccc2[nH]ccc12 |
| 14 µM | CC(C)(C)NC(=O)[C@@H]1C[C@@H]2CCCC[C@@H]2CN1C[C@@H](O)COc1ccc2[nH]ccc2c1 |
| 138 µM | CC(C)(C)NC(=O)[C@@H]1C[C@@H]2CCCC[C@@H]2CN1C[C@@H](O)COc1ccc2cc[nH]c2c1 |
| 346 µM | CC(C)CN(C[C@@H](O)COc1cccc2[nH]ccc12)S(=O)(=O)c1ccc([N+](=O)[O-])cc1 |
| 10 µM | CC(C)CN(C[C@@H](O)COc1ccc2[nH]ccc2c1)S(=O)(=O)c1ccc([N+](=O)[O-])cc1 |
| 12 µM | CC(C)CN(C[C@@H](O)COc1ccc2[nH]ccc2c1)S(=O)(=O)c1ccc(N)cc1 |
| 46 µM | CC(C)CN(C[C@@H](O)COc1ccc2cc[nH]c2c1)S(=O)(=O)c1ccc([N+](=O)[O-])cc1 |
| 336 µM | COc1ccc(S(=O)(=O)N(CC(C)C)C[C@@H](O)COc2cccc3[nH]ccc23)cc1OC |
| 2630 µM | CC(C)CN(C[C@@H](O)CNc1cccc2[nH]ccc12)S(=O)(=O)c1ccc([N+](=O)[O-])cc1 |
| 336 µM | COc1ccc(S(=O)(=O)N(CC(C)C)C[C@@H](O)CNc2cccc3[nH]ccc23)cc1OC |
| 4400 µM | COc1ccc(S(=O)(=O)N(CC(C)C)C[C@@H](O)CNc2ccc3[nH]ccc3c2)cc1OC |
| 50 µM | CC(C)(C)NC(=O)[C@@H]1C[C@@H]2CCCC[C@@H]2CN1C[C@@H](O)COC(=O)Nc1cccc2[nH]ccc12 |
| 606 µM | CC(C)(C)NC(=O)[C@@H]1C[C@@H]2CCCC[C@@H]2CN1C[C@@H](O)COC(=O)Nc1ccc2[nH]ccc2c1 |
| 72 µM | CC(C)CN(C[C@@H](O)COC(=O)Nc1cccc2[nH]ccc12)S(=O)(=O)c1ccc([N+](=O)[O-])cc1 |
| 2 µM | CC(C)CN(C[C@@H](O)COC(=O)Nc1ccc2[nH]ccc2c1)S(=O)(=O)c1ccc([N+](=O)[O-])cc1 |
| 615 µM | COc1ccc(S(=O)(=O)N(CC(C)C)C[C@@H](O)COC(=O)Nc2cccc3[nH]ccc23)cc1OC |
| 1400 µM | COc1ccc(S(=O)(=O)N(CC(C)C)C[C@@H](O)COC(=O)Nc2ccc3[nH]ccc3c2)cc1OC |
| 8 µM | COc1ccc(S(=O)(=O)N(CC(C)C)C[C@@H](O)COC(=O)Nc2ccc3[nH]ccc3c2)cc1 |
| 157 µM | CC(C)(C)NC(=O)[C@@H]1C[C@@H]2CCCC[C@@H]2CN1C[C@@H](O)CNc1cccc2[nH]ccc12 |
| 176 µM | CC(C)(C)NC(=O)[C@@H]1C[C@@H]2CCCC[C@@H]2CN1C[C@@H](O)CNc1ccc2[nH]ccc2c1 |
